In the library only some 3% were active in any assay of this set; here they are far more common.
Wnt act: Wnt/beta-catenin pathway activators, primary screen, cell-based, plate reader, single point. activation, % at 9.35 µM. 1.2% of 300,000 active. Wnt/beta-catenin reporter cell assay, activator; in the data active = activation above about 30%, passing the limit was not always enough; inconclusive = no clear call, values can overlap the other calls
MITF TRPM1 HTS: activators of MITF-driven TRPM1 promoter reporter, primary screen, cell-based, SK-MEL-5, luciferase, single point | SK-MEL-5 TRPM1-promoter luciferase, 24 h; % of positive control, neutral wells = 0 | activation, % at 12.5 µM | 0.75% of 300,000 active;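 active = mean activation of at least 80% with every replicate also reaching 80%; inconclusive = mean reaches 80% but some replicate falls short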
NSD2 inh: NSD2 histone methyltransferase inhibitors, primary screen, biochemical, AlphaScreen, single concentration, set 2 | 0.54% of 310,000 active | inhibition, % at 12.5 µM | NSD2 peptide methylation, 120 min; in the data active = inhibition above about 50%
Target sequence (O96028 whole entry, looked up): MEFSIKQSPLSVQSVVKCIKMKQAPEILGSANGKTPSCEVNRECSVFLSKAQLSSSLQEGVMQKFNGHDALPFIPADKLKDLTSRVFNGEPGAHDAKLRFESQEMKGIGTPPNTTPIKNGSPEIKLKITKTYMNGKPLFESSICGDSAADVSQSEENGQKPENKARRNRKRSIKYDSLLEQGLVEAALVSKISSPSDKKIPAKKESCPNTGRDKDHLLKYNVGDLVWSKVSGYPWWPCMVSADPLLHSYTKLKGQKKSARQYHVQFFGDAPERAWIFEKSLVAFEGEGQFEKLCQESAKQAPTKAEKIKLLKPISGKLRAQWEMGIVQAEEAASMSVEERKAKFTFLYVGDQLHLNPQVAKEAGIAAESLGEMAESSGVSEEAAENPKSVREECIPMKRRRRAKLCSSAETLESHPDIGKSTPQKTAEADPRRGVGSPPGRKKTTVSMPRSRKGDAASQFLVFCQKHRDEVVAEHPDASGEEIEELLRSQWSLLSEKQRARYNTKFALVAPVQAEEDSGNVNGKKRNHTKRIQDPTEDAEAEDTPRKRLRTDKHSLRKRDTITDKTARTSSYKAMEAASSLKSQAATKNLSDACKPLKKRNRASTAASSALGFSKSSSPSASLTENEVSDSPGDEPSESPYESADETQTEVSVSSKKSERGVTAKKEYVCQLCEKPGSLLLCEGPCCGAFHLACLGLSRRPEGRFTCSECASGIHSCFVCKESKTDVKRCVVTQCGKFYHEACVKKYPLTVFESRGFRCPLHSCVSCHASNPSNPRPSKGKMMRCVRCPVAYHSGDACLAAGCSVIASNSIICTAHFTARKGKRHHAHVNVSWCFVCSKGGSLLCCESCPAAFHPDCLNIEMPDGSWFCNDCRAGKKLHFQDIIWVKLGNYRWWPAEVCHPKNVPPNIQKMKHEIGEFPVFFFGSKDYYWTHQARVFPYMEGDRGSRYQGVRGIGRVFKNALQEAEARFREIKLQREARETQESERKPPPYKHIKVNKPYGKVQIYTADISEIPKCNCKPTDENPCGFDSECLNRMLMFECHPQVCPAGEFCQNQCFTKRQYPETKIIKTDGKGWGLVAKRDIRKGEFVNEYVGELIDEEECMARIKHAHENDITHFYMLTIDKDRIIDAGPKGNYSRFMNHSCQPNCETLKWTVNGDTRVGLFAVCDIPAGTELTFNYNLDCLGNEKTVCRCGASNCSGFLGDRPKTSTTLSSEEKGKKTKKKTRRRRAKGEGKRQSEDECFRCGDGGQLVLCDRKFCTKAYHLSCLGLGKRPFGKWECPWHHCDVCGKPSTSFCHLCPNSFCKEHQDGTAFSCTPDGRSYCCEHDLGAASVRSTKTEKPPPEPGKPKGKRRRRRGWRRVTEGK
Casp6 inh: human caspase-6 inhibitors, primary screen, biochemical, VEID-R110 fluorescence, single point, set 2; P55212; purified caspase-6, Z-VEID-R110 cleavage fluorescence; inhibition, % at 12.5 µM; 0.53% of 350,000 active; AID 686996, 2013;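 active = mean inhibition across replicates at least about 35%, with every replicate also reaching that limit, limit read from the data; inconclusive = only one of the two criteria met; inactive = neither criterion met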
XiGFP reactiv: activators of inactive X chromosome reactivation, primary screen, imaging, XiGFP fibroblasts, GFP high-content imaging, set 2. XiGFP mouse fibroblasts, % GFP-positive cells imaging, 3 d; cells co-treated with 5-aza-dC sensitizer; scaled so ellipticine positive control = 100%. AID 743238, 2013. activation, % at 7.58 µM. 0.055% of 360,000 active;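 active = mean normalized replicate activation at least 10% and every replicate at or above 10%; inconclusive = only one of the two criteria met; inactive = mean below 10% and not all replicates reach 10%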
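System: 68-5-11 XiGFP fibroblast line; Timing: 3 days compound exposure; Compound dosing: one concentration, pinned; Benchmarks: positive control ellipticine, 6 µM final; Buffer or medium: DMEM containing 5-aza-dC.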
esBAF inh: Bmi1 luciferase reporter increase in mESCs, primary screen, esBAF inhibitor project, mouse ES cells, Bmi1 luciferase knock-in, single point | 24 h; 100% = twice the neutral-well signal | reporter increase, % at 12.5 µM | 2% of 350,000 active | AID 602393, 2012; in the data active = activation above about 40%; inconclusive = no clear call, values can overlap the other calls;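 also: a rise in the Bmi1 reporter signal indicates esBAF inhibition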
Of the large screens only hits and unclear results are named; the others gave an inactive call.

COc1cc(-c2nnc(COC(=O)c3ccc([N+](=O)[O-])o3)o2)cc(OC)c1OC	Casp6 inh 58 (no result: MITF TRPM1 HTS)
O=C(Nc1ccccc1N1CCOCC1)c1ccc2ccccc2n1	Wnt act 40, esBAF inh 59 (no result: MITF TRPM1 HTS, Casp6 inh, XiGFP reactiv)
C[C@H]1CCCCO[C@@H](CN(C)C(=O)Nc2ccc(C(F)(F)F)cc2)[C@@H](C)CN([C@@H](C)CO)C(=O)c2cc(NC(=O)Nc3ccc(C(F)(F)F)cc3)ccc2O1	none (no result: Wnt act, MITF TRPM1 HTS, NSD2 inh, Casp6 inh)
Cc1c(C)n(CCc2ccccc2)c2ncnc(NCCO)c12	MITF TRPM1 HTS 138, esBAF inh 76
O=C(OCc1nnc(-c2ccccc2)o1)c1ccc([N+](=O)[O-])o1	none
COc1ccc(NC(=O)Nc2ccc(N3CCOCC3)c3nonc23)c(OC)c1	none (no result: esBAF inh)
COc1ccc(OC)c(Cc2nnc(CCC(=O)N3CCC(N4CCCCC4)CC3)o2)c1	none (no result: esBAF inh)
Cc1cccc(-n2ncc3c(NCCCO)ncnc32)c1	Wnt act 40 (no result: NSD2 inh)
CO[C@H]1CN(C)C(=O)c2ccc(NC(C)=O)cc2OC[C@H](C)N(C(=O)C2CCOCC2)C[C@H]1C	none (no result: Wnt act, MITF TRPM1 HTS, NSD2 inh, Casp6 inh)
CC1CCC2(CC1)NC(=O)N(NC(=O)c1cccs1)C2=O (stereo not drawn)	none
CSc1ccc(/C=C(\C(=O)O)c2ccc(S(=O)(=O)N3CCCC3)s2)cc1	Casp6 inh 46
Clc1ccc(OCc2nc3ccccc3[nH]2)cc1	MITF TRPM1 HTS 88, esBAF inh 85
Cc1ccc(-c2nnc3n2N=C(c2ccc4ccccc4c2)CS3)cc1	none (no result: Wnt act, MITF TRPM1 HTS, Casp6 inh, XiGFP reactiv, esBAF inh)
COc1ccc(S(=O)(=O)N2CC3(CN(Cc4ccncc4)[C@@H](CO)c4[nH]c5cc(OC)ccc5c43)C2)cc1	none (no result: Wnt act, MITF TRPM1 HTS, NSD2 inh, Casp6 inh, esBAF inh)
O=C(O)C1Oc2cc3ccccc3cc2O1	Casp6 inh 55
Fc1ccc(-c2cn3cc(C(F)(F)F)cc(Cl)c3n2)cc1	Wnt act 49.3, esBAF inh 46.3 (no result: Casp6 inh, XiGFP reactiv)
CC1OC1c1ccc(-c2ccc(C3OC3C)cc2)cc1 (stereo not drawn)	MITF TRPM1 HTS 90.2, esBAF inh 76.7 (no result: NSD2 inh)
Nc1cc2c(cc1Cl)-c1ccc(Cl)cc1C2	esBAF inh 59 (no result: MITF TRPM1 HTS)
NC(=O)c1cccc(-c2coc3c(C(=O)NCc4ccccc4)cccc23)c1	esBAF inh 50 (no result: MITF TRPM1 HTS)
COc1cc(OC)cc(C(=O)Nc2ccc(-n3cnnn3)c(C)c2)c1	MITF TRPM1 HTS 108 (no result: XiGFP reactiv, esBAF inh)
C[C@@H]1CCCCO[C@@H](CN(C)Cc2ccccc2)[C@@H](C)CN([C@@H](C)CO)C(=O)c2cc(NC(=O)Nc3ccccc3)ccc2O1	none (no result: Wnt act, MITF TRPM1 HTS, NSD2 inh)
CSCCC(NC(=O)COc1ccccc1)C(=O)OCCOc1ccc(C)cc1 (stereo not drawn)	none
COc1ccc(C(=O)Nc2ccc3nc(C)c(C)nc3c2)cc1	esBAF inh 62
COc1ccc(C(=O)Nc2ccc3ccccc3n2)c(OC)c1OC	none
C=C(C)C(=O)Oc1ccc(N=Nc2ccc(C)cc2)ccc1=O	Casp6 inh 80 (no result: MITF TRPM1 HTS)
CC(=O)Nc1c(-c2ccc3ccccc3c2)nc2ccccn12	MITF TRPM1 HTS 82, esBAF inh 57
CC(=O)N(C)c1ccc(N=NC2C(=O)N(C(N)=S)N=C2C)cc1 (stereo not drawn)	Wnt act 51.9
Cc1cccc2[nH]c(-c3ccc(NC(=O)c4ccco4)cc3)nc12	esBAF inh 84 (no result: Wnt act, Casp6 inh, XiGFP reactiv)
Cc1ccccc1-c1cnc2c(c1)C(=O)N([C@@H](C)CO)C[C@@H](C)[C@H](CN(C)Cc1cccnc1)O2	none (no result: Wnt act, MITF TRPM1 HTS, NSD2 inh)
C[C@@H]1CN([C@H](C)CO)C(=O)c2cc(NC(=O)Nc3ccc4c(c3)OCO4)ccc2O[C@@H]1CN(C)S(=O)(=O)c1cccs1	none (no result: Wnt act, MITF TRPM1 HTS, NSD2 inh)
O=C(O)c1cccc(N2C(=O)c3cc([N+](=O)[O-])cc4cc([N+](=O)[O-])cc(c34)C2=O)c1	Casp6 inh 45.0
CCc1nnc2c3cnn(-c4ccccc4)c3ncn12	Wnt act inconclusive, MITF TRPM1 HTS 99, esBAF inh 64 (no result: Casp6 inh, XiGFP reactiv)
CCCNC(=O)N1CC2(CCN(C(=O)C3CCCCC3)CC2)c2c([nH]c3cc(OC)ccc23)[C@@H]1CO	none (no result: Wnt act, MITF TRPM1 HTS, NSD2 inh, Casp6 inh, esBAF inh)
O=C1NN(c2ccccc2)C(=O)/C1=C\c1ccc(-c2cc([N+](=O)[O-])ccc2O)o1	none
C[C@H](CO)N1C[C@H](C)[C@@H](CN(C)S(=O)(=O)c2ccc(Cl)cc2)Oc2ccc(NC(=O)CCN3CCOCC3)cc2CC1=O	none (no result: Wnt act, MITF TRPM1 HTS, NSD2 inh)
C=CCNC(=O)c1ccc2c3n(nc2c1)-c1ccccc1CO3	none (no result: NSD2 inh)
COc1ccc2nc3sc(C(=O)NCCCN4CCc5ccccc5C4)cc3cc2c1	esBAF inh 73
C/C=C/c1cnc2c(c1)C(=O)N([C@H](C)CO)C[C@@H](C)[C@@H](CN(C)Cc1ccc(F)cc1)O2	none (no result: Wnt act, MITF TRPM1 HTS, NSD2 inh)
CCOC(=O)CCCCC(=O)c1[nH]c(=O)[nH]c1CSc1nc(C)cc(C)n1	none (no result: Wnt act, NSD2 inh, Casp6 inh, XiGFP reactiv)
CCc1c(C)nc2ncnn2c1Nc1ccc(C)c(C)c1	none (no result: Wnt act, Casp6 inh, XiGFP reactiv)
C/C(=N/NS(=O)(=O)c1ccc(Cl)cc1)c1cccc(NC(=O)c2ccncc2)c1	Casp6 inh 92
CCOCC(=O)N1CCN(Cc2ccc3c(c2)OCO3)CC1	Wnt act 31.4
COc1ccc(-n2ncc3c(NCc4cccnc4)ncnc32)cc1	Wnt act 43, esBAF inh 55
O=C(C[C@H]1CC[C@@H](NS(=O)(=O)c2ccc(F)cc2)[C@@H](CO)O1)NCc1ccccc1F	none (no result: Wnt act, MITF TRPM1 HTS, NSD2 inh, esBAF inh)
COc1ccc(N2CCN(c3ccc(NC(=O)/C=C\C(=O)O)cc3)CC2)cc1	Wnt act 45
CCOc1ccc(NC(=S)Nc2cccc3ccccc23)cc1	Wnt act 31
CNC(=O)C[C@@H]1CC[C@H]2[C@@H](COc3ccc(NC(=O)Nc4cccc(F)c4)cc3C(=O)N2C)O1	none (no result: Wnt act, MITF TRPM1 HTS, NSD2 inh, Casp6 inh)
Cc1cc(/C=N/NC(=O)c2cccc(F)c2)c(C)n1-c1ccccc1	Wnt act inconclusive (no result: esBAF inh)
CCc1ccc(C(=O)COC(=O)c2cccc(N3C(=O)c4c(C)nc5ccccc5c4C3=O)c2)cc1	Wnt act 48 (no result: Casp6 inh, XiGFP reactiv)
CCCC(=O)Nc1ccc2c(c1)C(=O)N(C)C[C@@H](OC)[C@H](C)CN(CC1CCCC1)[C@@H](C)CO2	none (no result: Wnt act, MITF TRPM1 HTS, NSD2 inh, Casp6 inh)
COc1cc(C(F)(F)F)ccc1C(=O)NCCc1ccco1	MITF TRPM1 HTS 107.0, esBAF inh 60.0
CC(C)COC(=O)N(C)C[C@H]1OCc2ccccc2-c2c(n(C)c3ccccc23)C(=O)N([C@@H](C)CO)C[C@@H]1C	none (no result: Wnt act, MITF TRPM1 HTS, NSD2 inh)
CC(OC(=O)c1n[nH]c2ccccc12)C(=O)Nc1ccccc1[N+](=O)[O-] (stereo not drawn)	Casp6 inh 36
O=C(C[C@H]1CC[C@@H]2[C@H](COC[C@H](O)CN2C(=O)Nc2ccc(Cl)c(Cl)c2)O1)NC1CCC1	none (no result: Wnt act, MITF TRPM1 HTS, NSD2 inh)
CN1C(=O)NC(c2ccccc2)(C(F)(F)F)S/C1=C(/C#N)c1nnc(N2CCOCC2)n1-c1ccccc1 (stereo not drawn)	Wnt act 67 (no result: esBAF inh)
CO[C@@H]1CN(C)C(=O)c2cc(NS(=O)(=O)c3ccc(C)cc3)ccc2OC[C@H](C)NC[C@@H]1C	none (no result: Wnt act, MITF TRPM1 HTS, NSD2 inh)
O=C(O)CN1C(=O)/C(=C\c2cc(Br)ccc2OCc2ccccc2Cl)SC1=S	Casp6 inh 76
c1ccc2oc(SCc3cn4ccsc4n3)nc2c1	Wnt act 66 (no result: Casp6 inh, XiGFP reactiv)
O=S(=O)(N[C@@H]1CC[C@H](CCn2cc(C3(O)CCCC3)nn2)O[C@H]1CO)c1ccc(F)cc1	none (no result: Wnt act, MITF TRPM1 HTS, NSD2 inh)

Source: PubChem
